# CSC inhib = cancer stem cell inhibition; inhibition, % at 7.5 µM; AID 2717; cancer stem cell-like cells viability, luminescence; 1.1% of 300,000 active; in the data active means inhibition above about 75%; tested in HMLE shEcad cells
# T cruzi inh = T. cruzi replication inhibition | T. cruzi beta-gal in NIH3T3, luminescence, 90 h | inhibition, % (concentration not given with the values) | 1.4% of 300,000 active | AID 1885;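 active means mean inhibition across valid replicates above about 55%, limit read from the data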;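 further: signal also drops with host cell toxicity which is not excluded here; higher percent means less beta-gal luminescence so fewer parasites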
#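 Incubation – ≥90 h infection period, 3 h prior cell attachment · System – NIH/3T3 fibroblasts plus reporter T. cruzi · Doses – compound pinned at 50 nL/well, DMSO · Read-out basis – percent inhibition of parasite-derived β-gal signal · Signal – luminescent β-galactosidase signal after 60 min lysis · Also added – 5000 T. cruzi trypomastigotes/well · Medium – Low-serum DMEM with 2% FBS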
# Beta apoptosis = beta cell apoptosis inhibition | INS-1E cytokine-induced death, ATP luminescence, 48 h; percent of positive-control rescue, neutral wells zero | protection from apoptosis, % (no concentration beside the values) | 0.8% of 300,000 active;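 active means Every replicate reaches about 75%, or at least half do and their mean reaches it too, limit read from the data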;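 further: higher means more ATP so stronger rescue from cytokine killing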
# Mdm2 MdmX PPI = disrupts the human Mdm2-MdmX interaction | SaOS-2 split-luciferase Mdm2/MdmX complementation, luminescence | inhibition, % at 8 µM | 3% of 330,000 active | AID 485346;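 active means inhibition of at least 50% at 8 µM in the primary screen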
# SKKanGAS inh = SKKanGAS growth inhibition | S. pyogenes SKKanGAS, kanamycin growth, BacTiter-Glo, 6 h | inhibition, % at 7.5 µM | 1.3% of 300,000 active | AID 1662;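 active means mean replicate score, as percent of positive control median, at least 50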;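 further: strain carries kanamycin resistance gene driven by streptokinase promoter and grows in 40 µg/ml kanamycin; loss of luminescence reflects streptokinase promoter inhibition or plain growth inhibition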
# L major viab = inhibitors of Leishmania major promastigote growth; 9% of 200,000 active; inhibition, % at 10 µM; AID 1063; Leishmania major promastigotes, resazurin fluorescence viability; in the data active means inhibition above about 50%;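 further: promastigotes grown with compound for 44 hours at 28 °C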
# Numbers stand for hits; – = inactive; ? = inconclusive; · = no result shown. An excerpt weighted towards active compounds, which were near 9.4% of everything screened.
SMILES,CSC inhib,T cruzi inh,Beta apoptosis,Mdm2 MdmX PPI,SKKanGAS inh,L major viab
O=[N+]([O-])c1cc(-c2nnc(Nc3ccccc3)c3ccccc23)ccc1N1CCOCC1,–,57.2,–,–,–,–
O=c1c2c(nc3c(-c4cccc(Br)c4)c[nH]n13)CCCC2,–,–,–,–,–,99.6
Cc1cc(-n2c(C)cc(C(=O)CN3C(=O)NC4(CCCCCC4)C3=O)c2C)no1,·,–,·,–,–,100
CCOC(=O)C1=C(COC(=O)c2ccc3ccccc3c2O)NC(=O)NC1C (stereo unspecified),·,·,–,–,·,·
OCCN1CCN(C(=S)NCCc2ccccc2)CC1,–,–,·,–,–,–
CC(C)CN(C(=O)COC(=O)c1c2c(nc3ccccc13)CCC2)c1c(N)n(Cc2ccccc2)c(=O)[nH]c1=O,–,–,·,–,–,·
CCC(C)NC(=O)CCS(=O)(=O)c1ccc2c(c1)n(C)c(=O)c(=O)n2C (stereo unspecified),–,–,–,–,–,–
Cc1[nH]c(=O)[nH]c(=O)c1CSc1nnc(CCCCCNC(=O)OC(C)(C)C)o1,–,–,–,–,–,–
Cc1cc(C)c(OCCCNCc2ccccc2)c(Br)c1,–,–,–,–,–,·
Cc1cccc(-n2cnc(C(=O)N/N=C\c3ccc(Br)cc3)c2)n1,–,–,–,–,–,99.1
CCOC(=O)c1cnc2ccc(C)cc2c1Nc1ccc(N2CCOCC2)cc1,–,–,–,–,–,52
Oc1ccc(CCc2n[nH]c(=S)n2-c2ccc(F)cc2)cc1,–,–,–,–,–,·
O=[N+]([O-])c1ccc(C=Nc2cccc3ccccc23)s1,–,60.5,–,–,–,–
CCCc1cc(=O)oc2cc(C)cc(O)c12,–,–,–,–,–,–
CC(C)(C)c1cccc(/C=N/O)c1O,–,–,–,–,–,52
COc1cccc(CN(C)C(=O)c2cc(COc3ccc4ncccc4c3)on2)c1,–,–,76,–,–,–
Cc1ccc(S(=O)(=O)c2nc(NCc3ccc4c(c3)OCO4)sc2Cl)cc1,–,61.5,–,–,–,–
CCn1ccnc1CN(C)Cc1cn(-c2ccc(C)cc2)nc1-c1cccc(C)c1,–,66,–,–,–,78
Cc1ccc(OCCNC(=O)CNC(=O)c2ccc3c(c2)OCO3)cc1,–,–,–,–,–,·
CCCc1noc2c1C(c1cc(Br)ccc1F)C(C#N)=C(N)N2 (stereo unspecified),–,–,–,–,–,–
COc1ccc(-c2cc(C3CCN(Cc4cccc(C(F)(F)F)c4)CC3)[nH]n2)cc1,–,62,–,–,?,68
c1ccc(N/N=C(\Cc2ncc[nH]2)c2ccccc2)cc1,–,–,–,–,–,–
CC(=O)Nc1ccc(C(=O)OCC(=O)NCc2ccc3c(c2)OCO3)cc1,–,·,–,–,·,·
CC(=O)Nc1ccc(/C=C/C(=O)c2ccc3c(c2)OCCO3)cc1,–,–,–,–,–,·
Cn1ncc(N=Cc2ccc([N+](=O)[O-])cc2)c1C(=O)Nc1ccccc1,–,–,·,–,–,–
SMILES,CSC inhib,T cruzi inh,Beta apoptosis,Mdm2 MdmX PPI,SKKanGAS inh,L major viab
Cc1cccc(N2CCN(C(=O)C3(S(=O)(=O)c4ccc(Cl)cc4)CC3)CC2)c1C,–,–,–,–,–,52
O=C(O)CN1C(=O)c2ccc(C(=O)c3ccccc3)cc2C1=O,–,–,–,–,–,·
Cc1cc(C)nc(NC(=O)C2c3ccccc3Oc3ccccc32)n1,–,–,–,–,–,–
c1ccc(Cn2cc(CNc3ccccc3)nn2)cc1,–,–,–,–,–,·
Cc1cc(C(=O)COC(=O)c2ccc[nH]c2=O)c(C)n1-c1ccccc1,–,–,–,–,–,70.7
CCOC(=O)c1ccc(N=C2C(=S)N(c3ccc(C(=O)OCC)cc3)C(=N)N2/N=C/c2ccccc2)cc1,–,–,–,–,–,100
CCCCCC(=O)N/N=C/c1ccc([N+](=O)[O-])o1,–,76.0,–,–,–,84.8
CC(=O)N1c2ccc(S(=O)(=O)N(C)CC(=O)NC3CCCC3)cc2CC1C (stereo unspecified),–,–,–,–,–,·
Cc1[nH]n(-c2ncc(-c3ccccc3)s2)c(=O)c1C(c1ccc(Br)cc1)C(C#N)C#N (stereo unspecified),·,–,–,–,86.1,80.8

# Screens as filed in PubChem BioAssay.
